Measured values reported in ChEMBL document CHEMBL5365541, “Designing peptide amphiphiles as novel antibacterials and antibiotic adjuvants against gram-negative bacteria” (Bioorg Med Chem, 2023).
In brackets after ≈: the same amount, converted by molar mass. Activity calls are given as the source filed them. No cut-off for these calls is given here. Starred links: 1 amine or outer side, 2 acyl side, 3 side chain; linkers in the order of their positions; H or OH if unused. Non-standard residues stand in square brackets, D forms with d. Residues, ends and D or L forms follow the SMILES beside them. X1 = CCCCCCCCCCCCCCCCN([C@@H](CCCCN)C(=O)[*:2])[*:1]; X2 = CCCCCCCCCCCCCCCCN([C@@H](C)C(=O)[*:2])[*:1]

What was measured:
[1] = tested on: Escherichia coli; experiment: Synergistic antibacterial activity against Escherichia coli K12 incubated for 20 to 24 hrs in presence of vancomycin by checkerboard broth microdilution assay; format: functional; conditions: time 20-24 hrs
Method in brief: (§1)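 Checkerboard broth microdilution. E. coli K12 or A. baumannii clinical isolate grown to mid-log (OD ~0.8) and diluted to ~10^5 CFU/mL in MHB. Two-fold dilutions of rifampicin or vancomycin run across the plate against two-fold PA dilutions down it. Incubated 20–24 h at 37 °C, OD read at 470 nm. FICi calculated from the combination MICs.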

[2] = Retention time of the compound by RP-HPLC analysis; format: physicochemical
Method in brief: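 Reverse-phase HPLC, linear gradient 0–100% acetonitrile in water with 0.1% TFA over 20 min; retention time recorded.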

[3] = tested on: Acinetobacter baumannii; experiment: Antibacterial activity against Acinetobacter baumannii incubated for 20 to 24 hrs by broth microdilution method; format: functional; conditions: time 20-24 hrs
Method in brief: (§2)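 Broth microdilution: colonies suspended directly to 1.5×10^8 CFU/mL (0.5 McFarland), then diluted in Mueller–Hinton broth to ~10^5 CFU/mL final. PA stock 1 mg/mL in water, pH 7, serially diluted in MHB. Plates incubated 20–24 h at 37 °C. MIC = lowest concentration inhibiting growth, read as OD600 with optional 1% TTC staining. Triplicate.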

[4] = tested on: Escherichia coli; experiment: Antibacterial activity against Escherichia coli K12 incubated for 20 to 24 hrs by broth microdilution method; format: functional; conditions: time 20-24 hrs; method in brief: as §2
[5] = tested on: Staphylococcus aureus; experiment: Antibacterial activity against methicillin-resistant Staphylococcus aureus JE2 incubated for 20 to 24 hrs by broth microdilution method; format: functional; conditions: time 20-24 hrs
Method in brief: (§3)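 Broth microdilution in MHB: direct colony suspension at 0.5 McFarland diluted to ~10^5 CFU/mL final; peptide stock 1 mg/mL in water at pH 7, serially diluted. Incubated 20-24 h at 37 °C; MIC taken as the lowest concentration inhibiting growth (OD 600 nm, 1% TTC stain); triplicate; vancomycin and gentamicin as positive controls.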

[6] = tested on: Staphylococcus aureus; experiment: Antibacterial activity against methicillin-resistant Staphylococcus aureus 13C incubated for 20 to 24 hrs by broth microdilution method; format: functional; conditions: time 20-24 hrs; method in brief: as §3
[7] = tested on: Escherichia coli; experiment: Synergistic antibacterial activity against Escherichia coli K12 assessed as fractional inhibitory concentration index incubated for 20 to 24 hrs in presence of vancomycin by checkerboard broth microdilution assay; format: functional; conditions: time 20-24 hrs; method in brief: as §1
[8] = tested on: Acinetobacter baumannii; experiment: Synergistic antibacterial activity against Acinetobacter baumannii assessed as fractional inhibitory concentration index incubated for 20 to 24 hrs in presence of vancomycin by checkerboard broth microdilution assay; format: functional; conditions: time 20-24 hrs; method in brief: as §1
[9] = tested on: Cell membrane; experiment: Induction of inner membrane permeability in Escherichia coli K12 at 2 times FICI in presence of vancomycin by propidium iodide staining based spectrofluorometry; format: subcellular; conditions: dose 2.0 µg/ml
Method in brief: (§4)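 E. coli K12 grown in MHB to mid-log, washed twice in PBS, and diluted to 10^6 CFU/mL in 5 mM HEPES + glucose. Cells preincubated with […] at least 15 min at 37 °C. Then treated with agent at 1/8, 1× or 2× MIC, or with PA–vancomycin 1:1. Fluorescence read at ex 535 / em 615 nm. Polymyxin B as positive control; untreated cells as negative control.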

[10] = tested on: Cell membrane; experiment: Induction of inner membrane permeability in Escherichia coli K12 at 4 ug/mL by propidium iodide staining based spectrofluorometry; format: subcellular; conditions: dose 4.0 µg/ml; method in brief: as §4
[11] = tested on: Cell membrane; experiment: Induction of inner membrane permeability in Escherichia coli K12 by propidium iodide staining based spectrofluorometry; format: subcellular; conditions: dose 4-64 µg/ml; method in brief: as §4
[12] = tested on: Cell membrane; experiment: Induction of inner membrane permeability in Escherichia coli K12 at FICI in presence of vancomycin by propidium iodide staining based spectrofluorometry; format: subcellular; conditions: dose 4.0 µg/ml; method in brief: as §4
[13] = tested on: Staphylococcus aureus; experiment: Antibacterial activity against methicillin resistant Staphylococcus aureus JE2 assessed as fold increase in MIC after 21 days in presence of vancomycin by broth microdilution method relative to MIC before 21 days; format: functional; conditions: time 21 day
[14] = tested on: Staphylococcus aureus; experiment: Antibacterial activity against methicillin resistant Staphylococcus aureus JE2 assessed as fold increase in MIC after 21 days by broth microdilution method relative to MIC before 21 days; format: functional; conditions: time 21 day
[15] = tested on: HEK293; experiment: Cytotoxicity against HEK293 cells assessed as reduction in cell viability at 64 to 256 ug/ml incubated for 24 hrs by XTT assay; format: toxicity, cell-based; conditions: human, hek293, 24 h, dose 64-256 µg/ml
Method in brief: (§5)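 HEK-293 cells, passages 3–8, seeded at 5×10^4 per well and preincubated 24 h at 37 °C, 5% CO2. Medium replaced with serially diluted PA, final 8–256 µg/mL, for 24 h, in triplicate. XTT reagent (0.5 mg/mL) added for 4 h at 37 °C, then absorbance read at 600 nm.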

[16] = Hemolytic activity in human red blood cells assessed as hemolysis at 8 ug/ml incubated for 60 min relative to control; format: toxicity, cell-based, Erythrocyte; conditions: at 8 µg/mL, read-out: Activity
Method in brief: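 Washed human RBCs at 0.25×10^8 cells/mL final in PBS, mixed with PA (stocks 16–1024 µg/mL, equal volume). Shaken 10 min, then incubated 60 min at 37 °C, 5% CO2. Cells pelleted at 1000 × g; supernatant hemoglobin read at OD405. 5% Triton X-100 taken as 100% hemolysis; water as negative control.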

[17] = Self assembly property of the compound assessed as zeta potential at 250 ug/mL at pH 7 measured after 2 hrs; format: physicochemical; conditions: pH 7, 2 h, dose 250 µg/ml
Method in brief: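 Peptide self-assembled at 1 mg/mL, pH 7, annealed 2 h at 80 °C, and aged overnight. Diluted to 250 µg/mL in water; zeta potential measured at 25 °C.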

[18] = Self assembly property of the compound assessed as formation of micelles at 1 mg/ml incubated overnight by transmission electron microscopy; format: physicochemical
Method in brief: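 Samples were dissolved at 2 mM in water, pH 7, and left at room temperature overnight. Applied to copper grids for 5 min, blotted, and negatively stained with NanoVan for 30 s. Imaged by TEM at 120 kV.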

[19] = tested on: Escherichia coli; experiment: Synergistic antibacterial activity against Escherichia coli K12 assessed as potentiation of vancomycin-induced antibacterial activity by measuring fold increase in vancomycin MIC incubated for 20 to 24 hrs by checkerboard broth microdilution assay relative to vancomycin alone; format: functional; conditions: time 20-24 hrs; method in brief: as §1
[20] = tested on: Escherichia coli; experiment: Synergistic antibacterial activity against Escherichia coli K12 assessed as potentiation of vancomycin-induced antibacterial activity by vancomycin MIC incubated for 20 to 24 hrs by checkerboard broth microdilution assay; format: functional; conditions: time 20-24 hrs; method in brief: as §1
[21] = Cytotoxicity against HEK293 cells assessed as cell viability up to 64 ug/ml incubated for 24 hrs by XTT assay relative to control; format: toxicity, cell-based; conditions: human, up to 64 µg/mL, read-out: Activity; method in brief: as §5
[22] = tested on: Escherichia coli; experiment: Ratio of MIC for Escherichia coli K12 at pH 5.5 to MIC for Escherichia coli K12 at pH 7.0
[23] = tested on: Staphylococcus aureus; experiment: Ratio of MIC for methicillin-resistant Staphylococcus aureus JE2 at pH 5.5 to MIC for methicillin-resistant Staphylococcus aureus JE2 at pH 7.0
[24] = tested on: Staphylococcus aureus; experiment: Antibacterial activity against methicillin-resistant Staphylococcus aureus LAC incubated for 20 to 24 hrs by broth microdilution method; format: functional; conditions: time 20-24 hrs; method in brief: as §3
[25] = tested on: Escherichia coli; experiment: Synergistic antibacterial activity against Escherichia coli K12 assessed as fractional inhibitory concentration index incubated for 20 to 24 hrs in presence of rifampicin by checkerboard broth microdilution assay; format: functional; conditions: time 20-24 hrs; method in brief: as §1
[26] = tested on: Acinetobacter baumannii; experiment: Synergistic antibacterial activity against Acinetobacter baumannii assessed as fractional inhibitory concentration index incubated for 20 to 24 hrs in presence of rifampicin by checkerboard broth microdilution assay; format: functional; conditions: time 20-24 hrs; method in brief: as §1
[27] = tested on: Cell membrane; experiment: Induction of inner membrane permeability in Escherichia coli K12 at 8 to 16 ug/mL by propidium iodide staining based spectrofluorometry; format: subcellular; conditions: dose 8-16 µg/ml; method in brief: as §4
[28] = tested on: Staphylococcus aureus; experiment: Antibacterial activity against methicillin resistant Staphylococcus aureus JE2 assessed as fold increase in MIC after 5 days by broth microdilution method relative to MIC before 5 days; format: functional; conditions: time 5 day
[29] = tested on: Escherichia coli; experiment: Synergistic antibacterial activity against Escherichia coli K12 assessed as potentiation of rifampicin-induced antibacterial activity by measuring fold increase in rifampicin MIC incubated for 20 to 24 hrs by checkerboard broth microdilution assay relative to rifampicin alone; format: functional; conditions: time 20-24 hrs; method in brief: as §1
[30] = tested on: Acinetobacter baumannii; experiment: Synergistic antibacterial activity against Acinetobacter baumannii assessed as potentiation of rifampicin-induced antibacterial activity by measuring fold increase in rifampicin MIC incubated for 20 to 24 hrs by checkerboard broth microdilution assay relative to rifampicin alone; format: functional; conditions: time 20-24 hrs; method in brief: as §1
[31] = tested on: Cell membrane; experiment: Induction of inner membrane permeability in Escherichia coli K12 assessed as shift in bacterial zeta potential at 80 ug/ml measured after 1 hr; format: subcellular; conditions: dose 80.0 µg/ml
[32] = tested on: Cell membrane; experiment: Induction of inner membrane permeability in methicillin-resistant Staphylococcus aureus JE2 assessed as shift in bacterial zeta potential at 80 ug/ml measured after 1 hr; format: subcellular; conditions: dose 80.0 µg/ml
Method in brief: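 Mid-log MRSA JE2 from MHB (OD ~0.8) washed and resuspended in PBS at 5×10^7 CFU/mL, exposed to peptide at 10 × MIC for 1 h, then zeta potential measured at 25 °C; untreated cells as negative control, daptomycin and polymyxin B as reference drugs.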

SMILES | Retention_time [2] [min] | MIC [3] [µg/mL] | MIC [4] [µg/mL] | MIC [5] [µg/mL] | MIC [6] [µg/mL] | Activity [10] | Activity [15] | hemolysis at 1 h, 8 ug/ml [16] [%] | Activity [17] [mV] | Activity [18] | viability at 24 h [21] [%] | also measured
CCCCCCCCCCCCCCCCN[C@@H](CCCCN)C(=O)N[C@@H](Cc1c[nH]cn1)C(=O)N[C@@H](CCCCN)C(=O)N[C@@H](Cc1c[nH]cn1)C(=O)N[C@@H](CCCCN)C(=O)O (H-[X1]HKHK-OH) | 13.4 | 64 (≈ 71 µM) | 32 (≈ 35.5 µM) | 64 (≈ 71 µM) | 32 (≈ 35.5 µM) | Active | Non-Toxic | 28.2 | 15.8 | Active | 100 | MIC [1]: 4 µg/mL; fractional inhibitory concentration index (FICI) [7]: 0.15; fractional inhibitory concentration index (FICI) [8]: 1; Activity [9]: Active; Activity [11]: Dose-Dependent Effect; Activity [12]: Active; fold change (FC) [13]: 8; fold change (FC) [14]: 8; fold change (FC) [19]: 32; MIC [20]: 4 µg/mL; Ratio [22]: > 1; Ratio [23]: > 1
CCCCCCCCCCCCCCCCN[C@@H](C)C(=O)N[C@@H](C)C(=O)N[C@@H](C)C(=O)N[C@@H](CCCCN)C(=O)N[C@@H](CCCNC(=N)N)C(=O)N[C@@H](CCCCN)C(=O)N[C@@H](CCCNC(=N)N)C(=O)O (H-[X2]AAKRKR-OH) | 14.3 | 4 (≈ 3.9 µM) | 8 (≈ 7.81 µM) | 8 (≈ 7.81 µM) | 8 (≈ 7.81 µM) | inactive | Non-Toxic | 33.3 | 10.8 | Active | 100 | MIC [24]: 8 µg/mL (≈ 7.81 µM); fractional inhibitory concentration index (FICI) [25]: 0.62; fractional inhibitory concentration index (FICI) [26]: 0.75; Activity [27]: Active; fold change (FC) [28]: 2; fold change (FC) [29]: 8; fold change (FC) [30]: 2; Activity [31]: Active; Activity [32]: Active
